Measured values reported in ChEMBL document CHEMBL3864121, “Development of ebsulfur analogues as potent antibacterials against methicillin-resistant Staphylococcus aureus” (Bioorg Med Chem, 2016).
In brackets after ≈: the same amount, converted by molar mass.

Assays:
Type in all cases: functional
Staphylococcus aureus [1] = assay: Antibacterial activity against methicillin-sensitive Staphylococcus aureus ATCC 6538 measured after overnight incubation by broth double-dilution method
Procedure, shortened: (§1)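 MIC by broth double-dilution in liquid Mueller-Hinton medium. Values are reported in µg/mL.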

Staphylococcus aureus [2] = assay: Antibacterial activity against methicillin-sensitive Staphylococcus aureus ATCC 25923 measured after overnight incubation by broth double-dilution method; procedure, shortened: as §1
Staphylococcus aureus [3] = assay: Antibacterial activity against methicillin-sensitive Staphylococcus aureus ATCC 29213 measured after overnight incubation by broth double-dilution method; procedure, shortened: as §1
Staphylococcus aureus [4] = assay: Antibacterial activity against methicillin-resistant Staphylococcus aureus ATCC 33591 measured after overnight incubation by broth double-dilution method; procedure, shortened: as §1
Staphylococcus aureus [5] = assay: Antibacterial activity against methicillin-resistant Staphylococcus aureus 1 measured after overnight incubation by broth double-dilution method; procedure, shortened: as §1
Staphylococcus aureus [6] = assay: Antibacterial activity against methicillin-resistant Staphylococcus aureus 2 measured after overnight incubation by broth double-dilution method; procedure, shortened: as §1
Staphylococcus aureus [7] = assay: Antibacterial activity against methicillin-resistant Staphylococcus aureus BRS3 measured after overnight incubation by broth double-dilution method; procedure, shortened: as §1
Staphylococcus aureus [8] = assay: Antibacterial activity against methicillin-resistant Staphylococcus aureus C1 measured after overnight incubation by broth double-dilution method; procedure, shortened: as §1
Staphylococcus aureus [9] = assay: Antibacterial activity against methicillin-resistant Staphylococcus aureus C2 measured after overnight incubation by broth double-dilution method; procedure, shortened: as §1
Staphylococcus aureus [10] = assay: Antibacterial activity against methicillin-resistant Staphylococcus aureus C7 measured after overnight incubation by broth double-dilution method; procedure, shortened: as §1
Staphylococcus aureus [11] = assay: Antibacterial activity against methicillin-resistant Staphylococcus aureus C14 measured after overnight incubation by broth double-dilution method; procedure, shortened: as §1
Staphylococcus aureus [12] = assay: Antibacterial activity against methicillin-resistant Staphylococcus aureus C16 measured after overnight incubation by broth double-dilution method; procedure, shortened: as §1
Staphylococcus aureus [13] = assay: Antibacterial activity against methicillin-resistant Staphylococcus aureus C19 measured after overnight incubation by broth double-dilution method; procedure, shortened: as §1
Staphylococcus aureus [14] = assay: Antibacterial activity against methicillin-resistant Staphylococcus aureus G1 measured after overnight incubation by broth double-dilution method; procedure, shortened: as §1
Staphylococcus aureus [15] = assay: Antibacterial activity against methicillin-resistant Staphylococcus aureus G6 measured after overnight incubation by broth double-dilution method; procedure, shortened: as §1
Staphylococcus aureus [16] = assay: Antibacterial activity against methicillin-resistant Staphylococcus aureus G12 measured after overnight incubation by broth double-dilution method; procedure, shortened: as §1
Staphylococcus aureus [17] = assay: Antibacterial activity against methicillin-resistant Staphylococcus aureus G14 measured after overnight incubation by broth double-dilution method; procedure, shortened: as §1
Staphylococcus aureus [18] = assay: Antibacterial activity against methicillin-resistant Staphylococcus aureus NRS4 measured after overnight incubation by broth double-dilution method; procedure, shortened: as §1
Staphylococcus aureus [19] = assay: Antibacterial activity against methicillin-resistant Staphylococcus aureus NRS51 measured after overnight incubation by broth double-dilution method; procedure, shortened: as §1
Staphylococcus aureus [20] = assay: Antibacterial activity against methicillin-resistant Staphylococcus aureus NRS77 measured after overnight incubation by broth double-dilution method; procedure, shortened: as §1
Staphylococcus aureus [21] = assay: Antibacterial activity against methicillin-resistant Staphylococcus aureus S14 measured after overnight incubation by broth double-dilution method; procedure, shortened: as §1
Staphylococcus aureus [22] = assay: Antibacterial activity against methicillin-resistant Staphylococcus aureus S17 measured after overnight incubation by broth double-dilution method; procedure, shortened: as §1
Staphylococcus aureus [23] = assay: Antibacterial activity against methicillin-resistant Staphylococcus aureus S22 measured after overnight incubation by broth double-dilution method; procedure, shortened: as §1
Staphylococcus aureus [24] = assay: Antibacterial activity against methicillin-resistant Staphylococcus aureus S24 measured after overnight incubation by broth double-dilution method; procedure, shortened: as §1
Staphylococcus aureus [25] = assay: Antibacterial activity against methicillin-resistant Staphylococcus aureus USA100 measured after overnight incubation by broth double-dilution method; procedure, shortened: as §1
Staphylococcus aureus [26] = assay: Antibacterial activity against methicillin-resistant Staphylococcus aureus USA200 measured after overnight incubation by broth double-dilution method; procedure, shortened: as §1
Staphylococcus aureus [27] = assay: Antibacterial activity against methicillin-resistant Staphylococcus aureus USA300 measured after overnight incubation by broth double-dilution method; procedure, shortened: as §1
Staphylococcus aureus [28] = assay: Antibacterial activity against methicillin-resistant Staphylococcus aureus USA600 measured after overnight incubation by broth double-dilution method; procedure, shortened: as §1
[29] = test system: Staphylococcus epidermidis; assay: Antibacterial activity against Staphylococcus epidermidis ATCC 35984 measured after overnight incubation by broth double-dilution method; details: RP62A
Procedure, shortened: (§2)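 MIC by broth double-dilution in Mueller-Hinton medium. Re-testing at the time-kill inoculum used 1×10^6 CFU/mL.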

Enterococcus faecalis [30] = assay: Antibacterial activity against Enterococcus faecalis ATCC 29212 measured after overnight incubation by broth double-dilution method; procedure, shortened: as §2
Enterococcus faecalis [31] = assay: Antibacterial activity against Enterococcus faecalis ATCC 49533 measured after overnight incubation by broth double-dilution method; procedure, shortened: as §2
Enterococcus faecium = assay: Antibacterial activity against Enterococcus faecium BM4105-RF measured after overnight incubation by broth double-dilution method; procedure, shortened: as §1
Enterococcus = assay: Antibacterial activity against Vancomycin-resistant Enterococcus measured after overnight incubation by broth double-dilution method; procedure, shortened: as §1
Listeria monocytogenes = assay: Antibacterial activity against Listeria monocytogenes ATCC 19115 measured after overnight incubation by broth double-dilution method; procedure, shortened: as §2
[32] = test system: Mycolicibacterium smegmatis; assay: Antibacterial activity against Mycobacterium smegmatis MC2-155 measured after overnight incubation by broth double-dilution method; details: str. MC2 155; procedure, shortened: as §1

Row | Structure (SMILES) | MIC (Staphylococcus aureus [2]) | MIC (Staphylococcus aureus [3]) | MIC (Staphylococcus aureus [4]) | MIC (Staphylococcus aureus [6]) | MIC (Staphylococcus aureus [10]) | MIC (Staphylococcus aureus [16]) | MIC (Staphylococcus aureus [17]) | MIC (Staphylococcus aureus [20]) | MIC (Staphylococcus aureus [21]) | MIC (Staphylococcus aureus [22]) | MIC (Staphylococcus aureus [23]) | MIC (Staphylococcus aureus [24]) | MIC (Staphylococcus aureus [25]) | MIC (Staphylococcus aureus [26]) | MIC (Staphylococcus aureus [27]) | MIC [29] | MIC (Enterococcus faecalis [31]) | MIC (Enterococcus faecium) | MIC (Enterococcus) | MIC (Listeria monocytogenes) | further results
1 | CCCCCCCCCCCCn1sc2ccccc2c1=O | 3.9 µg/mL (≈ 12.2 µM) | 3.9 µg/mL (≈ 12.2 µM) | 2 µg/mL (≈ 6.26 µM) | 1 µg/mL (≈ 3.13 µM) | 2 µg/mL (≈ 6.26 µM) | 1 µg/mL (≈ 3.13 µM) | 2 µg/mL (≈ 6.26 µM) | 2 µg/mL (≈ 6.26 µM) | 1 µg/mL (≈ 3.13 µM) | 1 µg/mL (≈ 3.13 µM) | 3.9 µg/mL (≈ 12.2 µM) | 1 µg/mL (≈ 3.13 µM) | 3.9 µg/mL (≈ 12.2 µM) | 7.8 µg/mL (≈ 24.4 µM) | 7.8 µg/mL (≈ 24.4 µM) | 0.25 µg/mL (≈ 0.782 µM) | > 125 µg/mL | 3.9 µg/mL (≈ 12.2 µM) | 1 µg/mL (≈ 3.13 µM) | 15.6 µg/mL (≈ 48.8 µM) | MIC (Staphylococcus aureus [1]): 62.5 µg/mL (≈ 196 µM); MIC (Staphylococcus aureus [5]): 0.25 µg/mL (≈ 0.782 µM); MIC (Staphylococcus aureus [7]): 15.6 µg/mL (≈ 48.8 µM); MIC (Staphylococcus aureus [8]): 3.9 µg/mL (≈ 12.2 µM); MIC (Staphylococcus aureus [9]): 1 µg/mL (≈ 3.13 µM); MIC (Staphylococcus aureus [11]): 15.6 µg/mL (≈ 48.8 µM); MIC (Staphylococcus aureus [12]): 3.9 µg/mL (≈ 12.2 µM); MIC (Staphylococcus aureus [13]): 1 µg/mL (≈ 3.13 µM); MIC (Staphylococcus aureus [14]): 0.5 µg/mL (≈ 1.56 µM); MIC (Staphylococcus aureus [15]): 1 µg/mL (≈ 3.13 µM); MIC (Staphylococcus aureus [18]): 3.9 µg/mL (≈ 12.2 µM); MIC (Staphylococcus aureus [19]): 3.9 µg/mL (≈ 12.2 µM); MIC (Staphylococcus aureus [28]): 7.8 µg/mL (≈ 24.4 µM); MIC (Enterococcus faecalis [30]): > 125 µg/mL; MIC [32]: 7.8 µg/mL (≈ 24.4 µM)
2 | C#Cc1ccc(-n2sc3ccccc3c2=O)cc1 | 3.9 µg/mL (≈ 15.5 µM) | 1 µg/mL (≈ 3.98 µM) | 1 µg/mL (≈ 3.98 µM) | 2 µg/mL (≈ 7.96 µM) | 2 µg/mL (≈ 7.96 µM) | 3.9 µg/mL (≈ 15.5 µM) | 3.9 µg/mL (≈ 15.5 µM) | 3.9 µg/mL (≈ 15.5 µM) | 0.5 µg/mL (≈ 1.99 µM) | 3.9 µg/mL (≈ 15.5 µM) | 2 µg/mL (≈ 7.96 µM) | 2 µg/mL (≈ 7.96 µM) | 2 µg/mL (≈ 7.96 µM) | 3.9 µg/mL (≈ 15.5 µM) | 3.9 µg/mL (≈ 15.5 µM) | 2 µg/mL (≈ 7.96 µM) | < 125 µg/mL | 7.8 µg/mL (≈ 31 µM) | 2 µg/mL (≈ 7.96 µM) | 3.9 µg/mL (≈ 15.5 µM) | MIC (Staphylococcus aureus [5]): 3.9 µg/mL (≈ 15.5 µM); MIC (Staphylococcus aureus [8]): 2 µg/mL (≈ 7.96 µM); MIC (Staphylococcus aureus [9]): 2 µg/mL (≈ 7.96 µM); MIC (Staphylococcus aureus [13]): 2 µg/mL (≈ 7.96 µM); MIC (Staphylococcus aureus [14]): 2 µg/mL (≈ 7.96 µM); MIC (Staphylococcus aureus [19]): 3.9 µg/mL (≈ 15.5 µM); MIC [32]: 3.9 µg/mL (≈ 15.5 µM)
3 | CC(C)(C)n1sc2ccccc2c1=O | 15.6 µg/mL (≈ 75.3 µM) | 15.6 µg/mL (≈ 75.3 µM) | 3.9 µg/mL (≈ 18.8 µM) | 15.6 µg/mL (≈ 75.3 µM) | 15.6 µg/mL (≈ 75.3 µM) | 15.6 µg/mL (≈ 75.3 µM) | 15.6 µg/mL (≈ 75.3 µM) | 15.6 µg/mL (≈ 75.3 µM) | 2 µg/mL (≈ 9.65 µM) | 15.6 µg/mL (≈ 75.3 µM) | 15.6 µg/mL (≈ 75.3 µM) | 15.6 µg/mL (≈ 75.3 µM) | 15.6 µg/mL (≈ 75.3 µM) | 15.6 µg/mL (≈ 75.3 µM) | 15.6 µg/mL (≈ 75.3 µM) | 15.6 µg/mL (≈ 75.3 µM) | 125 µg/mL (≈ 603 µM) | 7.8 µg/mL (≈ 37.6 µM) | 3.9 µg/mL (≈ 18.8 µM) | 3.9 µg/mL (≈ 18.8 µM) | MIC (Staphylococcus aureus [1]): 15.6 µg/mL (≈ 75.3 µM); MIC (Staphylococcus aureus [7]): 15.6 µg/mL (≈ 75.3 µM); MIC (Staphylococcus aureus [11]): 15.6 µg/mL (≈ 75.3 µM); MIC (Staphylococcus aureus [12]): 15.6 µg/mL (≈ 75.3 µM); MIC (Staphylococcus aureus [15]): 15.6 µg/mL (≈ 75.3 µM); MIC (Staphylococcus aureus [18]): 15.6 µg/mL (≈ 75.3 µM); MIC (Staphylococcus aureus [28]): 15.6 µg/mL (≈ 75.3 µM); MIC (Enterococcus faecalis [30]): 15.6 µg/mL (≈ 75.3 µM); MIC [32]: 3.9 µg/mL (≈ 18.8 µM)
